{"source": "ChEMBL document CHEMBL1132237", "about": "“Fluorination of 3-(3-(piperidin-1-yl)propyl)indoles and 3-(3-(piperazin-1-yl)propyl)indoles gives selective human 5-HT1D receptor ligands with improved pharmacokinetic profiles” (J Med Chem, 1999)", "key": {"[1]": {"assay": "Rate of clearance in rat was determined", "format": "ADME, organism-based", "conditions": "plasma, read-out: Clp", "method_in_brief": "(§1)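 Male Sprague–Dawley rats (~300 g) were fasted overnight and tail-artery cannulated under isoflurane, then allowed to recover for at least 30 min. Each received 3 mg/kg by tail-vein bolus (3 mg/mL in PEG 300:5 mM HCl 25:75) or by gavage (0.6 mg/mL in PEG 400:5 mM HCl 25:75), three rats per route. Serial blood was sampled up to 6 h. Plasma was analysed by solid-phase extraction and reverse-phase HPLC with fluorescence detection (ex 235, em 370 nm) against spiked-plasma calibration curves.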"}, "[2]": {"assay": "Oral bioavailability in rat", "format": "ADME, organism-based", "conditions": "in vivo", "method_in_brief": "as §1"}, "[3]": {"molecular_target": "T1, 5-hydroxytryptamine receptor 1B (Homo sapiens, UniProt P28222)", "T1 sequence (P28222 whole entry)": "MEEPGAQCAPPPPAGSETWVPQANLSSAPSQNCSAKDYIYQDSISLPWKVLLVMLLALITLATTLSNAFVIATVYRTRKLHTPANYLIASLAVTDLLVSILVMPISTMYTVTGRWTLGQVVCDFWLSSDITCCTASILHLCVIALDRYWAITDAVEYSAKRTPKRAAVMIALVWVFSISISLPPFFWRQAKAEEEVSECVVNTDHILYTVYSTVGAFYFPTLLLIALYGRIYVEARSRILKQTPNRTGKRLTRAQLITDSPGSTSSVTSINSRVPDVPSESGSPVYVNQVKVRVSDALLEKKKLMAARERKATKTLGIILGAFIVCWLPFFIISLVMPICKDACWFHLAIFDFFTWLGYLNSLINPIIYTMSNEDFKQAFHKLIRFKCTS", "assay": "Agonist-induced [35S]GTP-gamma-S, binding in CHO cells stably transfected with human 5-hydroxytryptamine 1B receptor", "format": "functional, cell-based", "method_in_brief": "(§2)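 [35S]GTPγS binding stimulated by agonist, measured in CHO cells stably transfected with the human 5-HT1D or 5-HT1B receptor. EC50 values are the logarithmic mean of 2–3 independent determinations. Maximum variance of individual log(EC50) values from the mean was 4%.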"}, "[4]": {"molecular_target": "T1, 5-hydroxytryptamine receptor 1B", "assay": "Efficacy of compound was evaluated relative to human 5-hydroxytryptamine 1B receptor using [35S]GTP-gamma-S, as radioligand", "format": "functional"}, "[5]": {"assay": "pKa value was determined", "format": "physicochemical", "method_in_brief": "(§3)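 Potentiometric titration in MeOH–H2O cosolvent with ionic strength set by 0.15 M KCl. Three titrations at different water/cosolvent ratios gave psKa values. Aqueous pKa was obtained by Yasuda–Shedlovsky extrapolation to 100% water, plotting psKa + log[H2O] against 1/ε.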"}, "[6]": {"molecular_target": "Serotonin 1 receptors; 5-HT1B & 5-HT1D (Homo sapiens) (UniProt P28222+P28221)", "assay": "Selectivity towards 5-HT1D and to that of 5-HT1B in CHO cells", "format": "cell-based", "method_in_brief": "(§4)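 Radioligand binding to human 5-HT1D and 5-HT1B receptors stably expressed in CHO cells. Radioligand was used at approximately its KD for each receptor. IC50 values are the logarithmic mean of 2–5 independent determinations, each run in duplicate. Maximum variance from the mean of log(IC50) was 4%. Selectivity is IC50(1B)/IC50(1D).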"}, "[7]": {"assay": "The compound was evaluated for the pKa units relative to N-methyl-piperazine.", "format": "physicochemical"}, "[8]": {"assay": "Relative protonation energy of the compound"}, "[9]": {"molecular_target": "T1, 5-hydroxytryptamine receptor 1B", "assay": "Efficacy was evaluated relative to human 5-HT1B receptor using [35S]GTP-gamma-S, as radioligand", "format": "functional"}, "[10]": {"molecular_target": "T2, 5-hydroxytryptamine receptor 1D (Homo sapiens, UniProt P28221)", "T2 sequence (P28221 whole entry)": "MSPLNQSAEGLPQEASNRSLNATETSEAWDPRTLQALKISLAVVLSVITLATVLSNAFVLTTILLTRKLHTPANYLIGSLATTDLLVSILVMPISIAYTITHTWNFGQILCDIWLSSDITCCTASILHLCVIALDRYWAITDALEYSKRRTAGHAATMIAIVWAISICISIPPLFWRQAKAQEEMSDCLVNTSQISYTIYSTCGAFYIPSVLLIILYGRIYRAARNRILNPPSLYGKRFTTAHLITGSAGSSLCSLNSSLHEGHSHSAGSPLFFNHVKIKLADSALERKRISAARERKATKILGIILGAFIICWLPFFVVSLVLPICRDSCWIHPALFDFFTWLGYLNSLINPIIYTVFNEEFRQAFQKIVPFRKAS", "assay": "Agonist-induced [35S]GTP-gamma-S, binding in CHO cells stably transfected with human 5-hydroxytryptamine 1D receptor", "format": "functional, cell-based", "method_in_brief": "as §2"}, "[11]": {"assay": "pKa value by potentiometric method", "format": "physicochemical", "method_in_brief": "as §3"}, "[12]": {"molecular_target": "T2, 5-hydroxytryptamine receptor 1D", "assay": "Displacement of specific [3H]5-HT binding to cloned human 5-hydroxytryptamine 1D receptor expressed in CHO cells", "format": "cell-based", "method_in_brief": "as §4"}, "Rattus norvegicus [13]": {"test_system": "Rattus norvegicus", "assay": "Oral absorption study in rat plasma obtained from hepatic portal vein after 0.5 hours of administration of 3 mg/kg orally", "format": "functional, organism-based", "design": "dose 3 mg/kg", "method_in_brief": "(§5)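 Male Sprague–Dawley rats, fasted overnight and with no surgery, received 3 mg/kg orally as a 0.6 mg/mL solution in PEG 400:5 mM HCl (25:75 v/v). Terminal blood was taken from the heart and hepatic portal vein under isoflurane at 0.5 and 2 h, three rats per time point. Plasma drug was measured by electrospray mass spectrometry. Values are mean ± SEM.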"}, "Rattus norvegicus [14]": {"test_system": "Rattus norvegicus", "assay": "Oral absorption study in rat plasma obtained from cardiac blood samples after 0.5 hours of administration of 3 mg/kg orally", "format": "functional, organism-based", "design": "dose 3 mg/kg", "method_in_brief": "as §5"}, "Rattus norvegicus [15]": {"test_system": "Rattus norvegicus", "assay": "Oral absorption study in rat plasma obtained from hepatic portal vein after 2 hours of administration of 3 mg/kg orally", "format": "functional, organism-based", "design": "dose 3 mg/kg", "method_in_brief": "as §5"}, "[16]": {"molecular_target": "T1, 5-hydroxytryptamine receptor 1B", "assay": "Displacement of specific [3H]5-HT binding to cloned human 5-hydroxytryptamine 1B receptor expressed in CHO cells", "format": "cell-based", "method_in_brief": "as §4"}, "Rattus norvegicus [17]": {"test_system": "Rattus norvegicus", "assay": "Oral absorption study in rat plasma obtained from cardiac blood samples after 2 hours of administration of 3 mg/kg orally", "format": "functional, organism-based", "design": "dose 3 mg/kg", "method_in_brief": "as §5"}, "[18]": {"molecular_target": "T2, 5-hydroxytryptamine receptor 1D", "assay": "Efficacy was evaluated relative to human 5-hydroxytryptamine 1D receptor using [35S]GTP-gamma-S, as radioligand", "format": "functional"}, "[19]": {"assay": "Cmax in rat", "format": "ADME, organism-based", "conditions": "in vivo", "method_in_brief": "as §1"}, "[20]": {"assay": "The compound was evaluated for the pKa units relative to N-methyl-piperazine", "format": "physicochemical"}}, "note": "Several values for one entry are separate records, joined by “and”; a condition that tells them apart may be missing. Equal values may be shown once.", "data": [{"smiles": "Fc1cccc(CCN2CCN(CCCc3c[nH]c4ccc(-n5cnnc5)cc34)CC2)c1", "values": [{"measurement": "clearance", "setting": "[1]", "result": 84, "unit": "mL/min/kg"}, {"measurement": "bioavailability", "setting": "[2]", "result": 27, "unit": "%"}, {"measurement": "EC50", "setting": "[3]", "result": 430, "unit": "nM"}, {"measurement": "Efficacy", "setting": "[4]", "result": 71, "unit": "%"}, {"measurement": "pKa", "setting": "[5]", "result": 8.3}, {"measurement": "Selectivity", "setting": "[6]", "result": 140}]}, {"smiles": "CN1CCCCC1", "note": "[N-METHYLPIPERIDINE]", "values": [{"measurement": "delta pKa", "setting": "[7]", "result": 0}, {"measurement": "RPE", "setting": "[8]", "result": 0}]}, {"smiles": "FC(Cc1c[nH]c2ccc(-n3cnnc3)cc12)CN1CCC(Cc2ccccc2)CC1", "note": "(centres undefined)", "values": [{"measurement": "Efficacy", "setting": "[9]", "result": 77, "unit": "%"}, {"measurement": "EC50", "setting": "[10]", "result": 0.9, "unit": "nM"}, {"measurement": "pKa", "setting": "[11]", "result": 8.7}, {"measurement": "bioavailability", "setting": "[2]", "result": 14, "unit": "%"}, {"measurement": "IC50", "setting": "[12]", "result": 0.9, "unit": "nM"}, {"measurement": "Plasma concentration", "setting": "Rattus norvegicus [13]", "result": 781, "unit": "ng/mL"}, {"measurement": "EC50", "setting": "[3]", "result": 450, "unit": "nM"}, {"measurement": "Plasma concentration", "setting": "Rattus norvegicus [14]", "result": 196, "unit": "ng/mL"}, {"measurement": "Plasma concentration", "setting": "Rattus norvegicus [15]", "result": 258, "unit": "ng/mL"}, {"measurement": "IC50", "setting": "[16]", "result": 62, "unit": "nM"}, {"measurement": "Selectivity", "setting": "[6]", "result": 69}, {"measurement": "Plasma concentration", "setting": "Rattus norvegicus [17]", "result": 46, "unit": "ng/mL"}]}, {"smiles": "Fc1cccc(CCN2CCN(CC(F)(F)Cc3c[nH]c4ccc(-n5cnnc5)cc34)CC2)c1", "values": [{"measurement": "EC50", "setting": "[10]", "result": 35, "unit": "nM"}, {"measurement": "clearance", "setting": "[1]", "result": 67, "unit": "mL/min/kg"}, {"measurement": "IC50", "setting": "[12]", "result": 15, "unit": "nM"}, {"measurement": "Plasma concentration", "setting": "Rattus norvegicus [13]", "result": 503, "unit": "ng/mL"}, {"measurement": "Efficacy", "setting": "[18]", "result": 78, "unit": "%"}, {"measurement": "Plasma concentration", "setting": "Rattus norvegicus [14]", "result": "< 4", "unit": "ng/mL"}, {"measurement": "Plasma concentration", "setting": "Rattus norvegicus [15]", "result": 61, "unit": "ng/mL"}, {"measurement": "IC50", "setting": "[16]", "result": 1600, "unit": "nM"}, {"measurement": "Selectivity", "setting": "[6]", "result": 107}, {"measurement": "Plasma concentration", "setting": "Rattus norvegicus [17]", "result": "< 4", "unit": "ng/mL"}]}, {"smiles": "FC(F)(Cc1c[nH]c2ccc(-n3cnnc3)cc12)CN1CCC(OCc2ccccc2)CC1", "values": [{"measurement": "Efficacy", "setting": "[9]", "result": 78, "unit": "%"}, {"measurement": "EC50", "setting": "[10]", "result": 34, "unit": "nM"}, {"measurement": "clearance", "setting": "[1]", "result": 43, "unit": "mL/min/kg"}, {"measurement": "pKa", "setting": "[11]", "result": 5.9}, {"measurement": "bioavailability", "setting": "[2]", "result": 11, "unit": "%"}, {"measurement": "IC50", "setting": "[12]", "result": 8.5, "unit": "nM"}, {"measurement": "EC50", "setting": "[3]", "result": 10000, "unit": "nM"}, {"measurement": "Efficacy", "setting": "[18]", "result": 100, "unit": "%"}, {"measurement": "Cmax", "setting": "[19]", "result": 157, "unit": "ng/mL"}, {"measurement": "IC50", "setting": "[16]", "result": 1000, "unit": "nM"}, {"measurement": "Selectivity", "setting": "[6]", "result": 118}]}, {"smiles": "CN1CCCC(F)C1", "note": "(centres undefined)", "values": [{"measurement": "delta pKa", "setting": "[7]", "result": -1.83}, {"measurement": "delta pKa", "setting": "[20]", "result": -3.24}, {"measurement": "RPE", "setting": "[8]", "result": "4.42 and 2.5"}]}]}
